ChEMBL document CHEMBL3797186, “Single Residue Substitutions That Confer Voltage-Gated Sodium Ion Channel Subtype Selectivity in the NaV1.7 Inhibitory Peptide GpTx-1” (J Med Chem, 2016)
Positions of bridges follow the written chain, without caps; N, C: chain ends. Residues, ends and D or L forms follow the SMILES beside them.

How the values were obtained:
[1] = biological target: Sodium channel protein type 9 subunit alpha (Homo sapiens, UniProt Q15858); assay: Inhibition of human Nav1.7 expressed in HEK293 cells assessed as inward peak current by ion-works quattro patch clamp electrophysiology method; format: cell-based
[2] = biological target: Sodium channel protein type 5 subunit alpha (Homo sapiens, UniProt Q14524); assay: Inhibition of human Nav1.5 expressed in HEK293 cells assessed as inward peak current by ion-works quattro patch clamp electrophysiology method; format: cell-based
Summary of the method: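 Stable HEK293 line expressing human NaV1.5, recorded by population patch clamp on the IonWorks Quattro.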

Sequence of Sodium channel protein type 5 subunit alpha (Q14524 whole entry): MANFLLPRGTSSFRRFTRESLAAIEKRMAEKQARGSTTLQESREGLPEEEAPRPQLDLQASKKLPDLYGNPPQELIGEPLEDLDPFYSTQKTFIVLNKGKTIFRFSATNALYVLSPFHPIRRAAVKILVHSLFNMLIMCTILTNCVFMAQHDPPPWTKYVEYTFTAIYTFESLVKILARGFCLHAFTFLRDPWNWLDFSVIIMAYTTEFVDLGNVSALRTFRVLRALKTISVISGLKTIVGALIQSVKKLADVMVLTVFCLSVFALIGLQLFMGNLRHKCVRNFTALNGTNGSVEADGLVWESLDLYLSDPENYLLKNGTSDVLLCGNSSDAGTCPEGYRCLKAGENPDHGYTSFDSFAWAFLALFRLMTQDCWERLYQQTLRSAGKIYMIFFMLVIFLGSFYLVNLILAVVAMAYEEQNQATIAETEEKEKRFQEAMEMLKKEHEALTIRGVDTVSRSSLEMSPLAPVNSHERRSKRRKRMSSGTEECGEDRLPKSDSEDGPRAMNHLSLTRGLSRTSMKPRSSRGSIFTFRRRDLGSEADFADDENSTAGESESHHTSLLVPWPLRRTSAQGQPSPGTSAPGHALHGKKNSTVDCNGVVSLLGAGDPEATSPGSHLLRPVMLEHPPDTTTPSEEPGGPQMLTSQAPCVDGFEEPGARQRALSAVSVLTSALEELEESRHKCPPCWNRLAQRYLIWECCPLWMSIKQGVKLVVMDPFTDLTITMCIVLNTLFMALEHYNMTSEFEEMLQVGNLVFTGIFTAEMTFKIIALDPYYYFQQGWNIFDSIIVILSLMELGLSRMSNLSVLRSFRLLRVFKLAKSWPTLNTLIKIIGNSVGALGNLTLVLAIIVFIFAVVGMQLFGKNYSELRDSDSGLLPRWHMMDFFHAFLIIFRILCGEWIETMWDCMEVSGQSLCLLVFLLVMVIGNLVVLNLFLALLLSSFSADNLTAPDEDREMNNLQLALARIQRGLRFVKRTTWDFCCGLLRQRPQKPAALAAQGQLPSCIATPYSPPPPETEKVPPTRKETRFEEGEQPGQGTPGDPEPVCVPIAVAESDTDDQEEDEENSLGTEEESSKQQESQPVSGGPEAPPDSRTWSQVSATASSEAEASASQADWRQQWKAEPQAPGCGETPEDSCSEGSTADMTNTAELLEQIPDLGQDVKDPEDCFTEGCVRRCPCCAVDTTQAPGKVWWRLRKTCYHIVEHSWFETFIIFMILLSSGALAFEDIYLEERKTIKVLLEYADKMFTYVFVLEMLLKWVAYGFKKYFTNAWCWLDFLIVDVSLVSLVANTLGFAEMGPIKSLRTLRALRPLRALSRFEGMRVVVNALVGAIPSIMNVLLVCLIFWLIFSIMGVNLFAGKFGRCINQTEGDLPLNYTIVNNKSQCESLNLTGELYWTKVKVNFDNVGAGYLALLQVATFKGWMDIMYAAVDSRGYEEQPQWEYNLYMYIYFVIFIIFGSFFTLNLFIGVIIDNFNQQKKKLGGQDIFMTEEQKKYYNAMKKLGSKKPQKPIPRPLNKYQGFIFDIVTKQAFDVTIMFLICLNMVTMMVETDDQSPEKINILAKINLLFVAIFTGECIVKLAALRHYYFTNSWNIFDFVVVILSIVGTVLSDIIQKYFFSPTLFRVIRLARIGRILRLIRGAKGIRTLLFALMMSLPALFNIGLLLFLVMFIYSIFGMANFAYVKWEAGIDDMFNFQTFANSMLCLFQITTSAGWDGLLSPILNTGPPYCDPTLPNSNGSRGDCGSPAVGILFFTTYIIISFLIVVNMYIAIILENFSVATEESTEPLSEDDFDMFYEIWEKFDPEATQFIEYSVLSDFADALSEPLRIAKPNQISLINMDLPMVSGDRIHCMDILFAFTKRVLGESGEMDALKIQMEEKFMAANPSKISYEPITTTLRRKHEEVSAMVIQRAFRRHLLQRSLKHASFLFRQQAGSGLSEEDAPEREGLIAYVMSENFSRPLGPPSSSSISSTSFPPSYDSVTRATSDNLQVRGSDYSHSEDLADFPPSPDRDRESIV
Sequence of Sodium channel protein type 9 subunit alpha (Q15858 whole entry): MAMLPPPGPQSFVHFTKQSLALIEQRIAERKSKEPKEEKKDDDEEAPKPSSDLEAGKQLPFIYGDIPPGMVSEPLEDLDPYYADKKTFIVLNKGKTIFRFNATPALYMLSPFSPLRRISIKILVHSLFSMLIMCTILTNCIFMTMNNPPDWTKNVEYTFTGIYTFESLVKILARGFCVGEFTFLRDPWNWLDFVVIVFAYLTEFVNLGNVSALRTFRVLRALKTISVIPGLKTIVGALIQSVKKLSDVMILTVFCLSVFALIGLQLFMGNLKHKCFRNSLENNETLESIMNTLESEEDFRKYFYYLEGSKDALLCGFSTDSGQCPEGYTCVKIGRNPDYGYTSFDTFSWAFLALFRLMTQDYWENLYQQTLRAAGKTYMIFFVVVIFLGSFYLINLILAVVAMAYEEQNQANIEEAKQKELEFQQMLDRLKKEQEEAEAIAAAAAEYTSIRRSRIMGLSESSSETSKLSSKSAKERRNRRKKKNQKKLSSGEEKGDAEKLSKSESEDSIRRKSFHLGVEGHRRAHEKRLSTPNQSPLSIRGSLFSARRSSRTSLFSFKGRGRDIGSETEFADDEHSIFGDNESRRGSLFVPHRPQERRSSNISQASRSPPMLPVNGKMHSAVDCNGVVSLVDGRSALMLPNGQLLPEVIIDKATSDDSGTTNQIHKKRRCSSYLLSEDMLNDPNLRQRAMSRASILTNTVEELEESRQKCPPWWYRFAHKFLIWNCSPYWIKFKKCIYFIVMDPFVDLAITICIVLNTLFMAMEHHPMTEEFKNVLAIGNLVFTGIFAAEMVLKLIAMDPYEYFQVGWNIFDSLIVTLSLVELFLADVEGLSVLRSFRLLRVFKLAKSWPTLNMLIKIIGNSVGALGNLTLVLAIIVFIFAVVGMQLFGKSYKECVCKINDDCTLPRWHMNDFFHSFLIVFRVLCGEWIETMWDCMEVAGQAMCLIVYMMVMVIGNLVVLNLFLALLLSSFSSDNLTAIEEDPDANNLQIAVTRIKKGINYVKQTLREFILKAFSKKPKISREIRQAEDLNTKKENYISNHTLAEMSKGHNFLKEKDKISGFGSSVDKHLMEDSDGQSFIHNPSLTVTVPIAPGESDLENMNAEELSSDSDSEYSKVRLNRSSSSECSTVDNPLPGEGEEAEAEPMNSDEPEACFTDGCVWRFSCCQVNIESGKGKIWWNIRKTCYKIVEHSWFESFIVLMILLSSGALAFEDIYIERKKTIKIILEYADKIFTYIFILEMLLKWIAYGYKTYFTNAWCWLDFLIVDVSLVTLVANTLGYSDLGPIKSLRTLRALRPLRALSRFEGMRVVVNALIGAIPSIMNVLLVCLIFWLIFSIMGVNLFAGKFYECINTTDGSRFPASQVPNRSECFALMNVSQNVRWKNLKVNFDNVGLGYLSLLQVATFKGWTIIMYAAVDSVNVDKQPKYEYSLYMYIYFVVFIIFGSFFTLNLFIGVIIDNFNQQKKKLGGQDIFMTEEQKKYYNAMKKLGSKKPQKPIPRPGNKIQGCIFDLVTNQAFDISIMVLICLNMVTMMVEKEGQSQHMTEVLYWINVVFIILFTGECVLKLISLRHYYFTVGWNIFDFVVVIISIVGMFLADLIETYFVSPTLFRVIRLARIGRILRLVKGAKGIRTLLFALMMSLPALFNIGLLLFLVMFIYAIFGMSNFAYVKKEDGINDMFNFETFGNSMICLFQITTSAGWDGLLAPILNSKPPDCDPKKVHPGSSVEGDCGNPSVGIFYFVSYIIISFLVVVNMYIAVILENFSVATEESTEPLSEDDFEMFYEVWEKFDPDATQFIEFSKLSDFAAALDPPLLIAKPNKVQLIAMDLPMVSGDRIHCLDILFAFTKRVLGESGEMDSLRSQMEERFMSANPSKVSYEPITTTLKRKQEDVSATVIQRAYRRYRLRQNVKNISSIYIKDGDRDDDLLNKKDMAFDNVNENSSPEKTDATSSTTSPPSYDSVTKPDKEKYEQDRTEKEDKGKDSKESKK

SMILES | IC50 [1] [nM] | IC50 [2] [nM]
CC[C@H](C)[C@@H]1NC(=O)[C@@H]2CSSC[C@@H]3NC(=O)[C@H](C(C)C)NC(=O)[C@H](CC(C)C)NC(=O)[C@H](CC(N)=O)NC(=O)[C@@H]4CCCN4C(=O)[C@H](CCCNC(=N)N)NC(=O)[C@H](CSSC[C@H](NC(=O)[C@@H](N)CC(=O)O)C(=O)N[C@@H](CC(C)C)C(=O)NCC(=O)N[C@@H](Cc4ccccc4)C(=O)N[C@@H](CCSC)C(=O)N[C@@H](CCCNC(=N)N)C(=O)N[C@@H](CCCCN)C(=O)N2)NC(=O)[C@H](CSSC[C@@H](C(=O)N[C@@H](CCCCN)C(=O)N[C@@H](Cc2ccc(O)cc2)C(=O)N[C@H](C(=O)N[C@@H](Cc2ccccc2)C(N)=O)C(C)C)NC(=O)[C@H](Cc2c[nH]c4ccccc24)NC(=O)[C@H](CCCCN)NC(=O)[C@H](Cc2cnc[nH]2)NC(=O)[C@H]([C@@H](C)O)NC(=O)[C@H](CCCNC(=N)N)NC(=O)[C@H](CO)NC3=O)NC(=O)[C@H](CCCCN)NC(=O)[C@H](CC(=O)O)NC(=O)[C@H](Cc2c[nH]c3ccccc23)NC(=O)[C@H](CC(=O)O)NC(=O)[C@@H]2CCCN2C1=O (H-DCLGFMRKCIPDWDKCCRPNLVCSRTHKWCKYVF-NH2; disulfide 2-17, 9-23, 16-30) | 80 | > 5000
CSCC[C@@H]1NC(=O)[C@H](Cc2ccccc2)NC(=O)CNC(=O)[C@H](CC(C)C)NC(=O)[C@@H](NC(=O)[C@@H](N)CC(=O)O)CSSC[C@@H]2NC(=O)[C@@H]3CSSC[C@@H](C(=O)N[C@@H](CCCCN)C(=O)N[C@@H](Cc4ccc(O)cc4)C(=O)N[C@H](C(=O)N[C@@H](Cc4ccccc4)C(N)=O)C(C)C)NC(=O)[C@H](Cc4c[nH]c5ccccc45)NC(=O)[C@H](CCCCN)NC(=O)[C@H](Cc4cnc[nH]4)NC(=O)[C@H]([C@@H](C)O)NC(=O)[C@H](CCCNC(=N)N)NC(=O)[C@H](CO)NC(=O)[C@H](CSSC[C@H](NC(=O)[C@H](CCCCN)NC(=O)[C@H](CCCNC(=N)N)NC1=O)C(=O)N[C@@H](CC(C)C)C(=O)N1CCC[C@H]1C(=O)N[C@@H](CC(=O)O)C(=O)N[C@@H](CC(N)=O)C(=O)N[C@@H](CC(=O)O)C(=O)N[C@@H](CCCCN)C(=O)N3)NC(=O)[C@H](C(C)C)NC(=O)[C@H](CC(C)C)NC(=O)[C@H](CC(N)=O)NC(=O)[C@@H]1CCCN1C(=O)[C@H](CCCNC(=N)N)NC2=O (H-DCLGFMRKCLPDNDKCCRPNLVCSRTHKWCKYVF-NH2; disulfide 2-17, 9-23, 16-30) | 140 | > 5000
CC[C@H](C)[C@@H]1NC(=O)[C@@H]2CSSC[C@@H]3NC(=O)[C@H](C(C)C)NC(=O)[C@H](CC(C)C)NC(=O)[C@H](CC(N)=O)NC(=O)[C@@H]4CCCN4C(=O)[C@H](CCCNC(=N)N)NC(=O)[C@H](CSSC[C@H](NC(=O)[C@@H](N)CC(=O)O)C(=O)N[C@@H](CC(C)C)C(=O)NCC(=O)N[C@@H](Cc4ccccc4)C(=O)N[C@@H](CCSC)C(=O)N[C@@H](CCCNC(=N)N)C(=O)N[C@@H](CCCCN)C(=O)N2)NC(=O)[C@H](CSSC[C@@H](C(=O)N[C@@H](CCCCN)C(=O)N[C@@H](CCCCN)C(=O)N[C@H](C(=O)N[C@@H](Cc2ccccc2)C(N)=O)C(C)C)NC(=O)[C@H](Cc2c[nH]c4ccccc24)NC(=O)[C@H](CCCCN)NC(=O)[C@H](Cc2cnc[nH]2)NC(=O)[C@H]([C@@H](C)O)NC(=O)[C@H](CCCNC(=N)N)NC(=O)[C@H](CO)NC3=O)NC(=O)[C@H](CCCCN)NC(=O)[C@H](CC(=O)O)NC(=O)[C@H](CC(N)=O)NC(=O)[C@H](CC(=O)O)NC(=O)[C@@H]2CCCN2C1=O (H-DCLGFMRKCIPDNDKCCRPNLVCSRTHKWCKKVF-NH2; disulfide 2-17, 9-23, 16-30) | > 4900 | > 5000
CC[C@@H](C)[C@H]1NC(=O)[C@H]2CSSC[C@@H]3NC(=O)[C@@H](C(C)C)NC(=O)[C@H](CC(C)C)NC(=O)[C@@H](CC(N)=O)NC(=O)[C@@H]4CCCN4C(=O)[C@H](CCCNC(=N)N)NC(=O)[C@H](CSSC[C@H](NC(=O)[C@@H](CC(=O)O)NC(=O)[C@@H](C)N)C(=O)N[C@@H](CC(C)C)C(=O)NCC(=O)N[C@@H](Cc4ccccc4)C(=O)N[C@H](CCSC)C(=O)N[C@@H](CCCNC(=N)N)C(=O)N[C@@H](CCCCN)C(=O)N2)NC(=O)[C@@H](CSSC[C@@H](C(=O)N[C@@H](CCCCN)C(=O)N[C@@H](Cc2ccc(O)cc2)C(=O)N[C@H](C(=O)N[C@@H](Cc2ccccc2)C(N)=O)C(C)C)NC(=O)[C@@H](Cc2c[nH]c4ccccc24)NC(=O)[C@H](CCCCN)NC(=O)[C@H](Cc2cnc[nH]2)NC(=O)[C@@H]([C@H](C)O)NC(=O)[C@@H](CCCNC(=N)N)NC(=O)[C@H](CO)NC3=O)NC(=O)[C@@H](CCCCN)NC(=O)[C@H](CC(=O)O)NC(=O)[C@@H](CC(N)=O)NC(=O)[C@H](CC(=O)O)NC(=O)[C@@H]2CCCN2C1=O | 370 | > 5000
CC[C@H](C)[C@@H]1NC(=O)[C@H]2CSSC[C@H]3NC(=O)[C@H](C(C)C)NC(=O)[C@H](CC(C)C)NC(=O)[C@H](CC(N)=O)NC(=O)[C@@H]4CCCN4C(=O)[C@H](CCCNC(=N)N)NC(=O)[C@H](CSSC[C@H](NC(=O)[C@@H](N)CC(=O)O)C(=O)N[C@@H](CC(C)C)C(=O)NCC(=O)N[C@@H](Cc4ccccc4)C(=O)N[C@@H](CCSC)C(=O)N[C@@H](CCCNC(=N)N)C(=O)N[C@@H](CCCCN)C(=O)N2)NC(=O)[C@@H](CSSC[C@@H](C(=O)N[C@@H](C)C(=O)N[C@@H](Cc2ccc(O)cc2)C(=O)N[C@H](C(=O)N[C@@H](Cc2ccccc2)C(N)=O)C(C)C)NC(=O)[C@H](Cc2c[nH]c4ccccc24)NC(=O)[C@H](CCCCN)NC(=O)[C@H](Cc2cnc[nH]2)NC(=O)[C@H]([C@@H](C)O)NC(=O)[C@H](CCCNC(=N)N)NC(=O)[C@H](CO)NC3=O)NC(=O)[C@H](CCCCN)NC(=O)[C@H](CC(=O)O)NC(=O)[C@H](CC(N)=O)NC(=O)[C@H](CC(=O)O)NC(=O)[C@@H]2CCCN2C1=O | > 5000 | > 5000
CC[C@H](C)[C@@H]1NC(=O)[C@@H]2CSSC[C@@H]3NC(=O)[C@H](C(C)C)NC(=O)[C@H](CC(C)C)NC(=O)[C@H](CC(N)=O)NC(=O)[C@@H]4CCCN4C(=O)[C@H](CCCNC(=N)N)NC(=O)[C@H](CSSC[C@H](NC(=O)[C@@H](N)CC(=O)O)C(=O)N[C@@H](CC(C)C)C(=O)NCC(=O)N[C@@H](Cc4ccccc4)C(=O)N[C@@H](CCSC)C(=O)N[C@@H](CCCNC(=N)N)C(=O)N[C@@H](CCCCN)C(=O)N2)NC(=O)[C@H](CSSC[C@@H](C(=O)N[C@@H](CCCCN)C(=O)N[C@@H](Cc2ccc(O)cc2)C(=O)N[C@@H](CCCCN)C(=O)N[C@@H](Cc2ccccc2)C(N)=O)NC(=O)[C@H](Cc2c[nH]c4ccccc24)NC(=O)[C@H](CCCCN)NC(=O)[C@H](Cc2cnc[nH]2)NC(=O)[C@H]([C@@H](C)O)NC(=O)[C@H](CCCNC(=N)N)NC(=O)[C@H](CO)NC3=O)NC(=O)[C@H](CCCCN)NC(=O)[C@H](CC(=O)O)NC(=O)[C@H](CC(N)=O)NC(=O)[C@H](CC(=O)O)NC(=O)[C@@H]2CCCN2C1=O (H-DCLGFMRKCIPDNDKCCRPNLVCSRTHKWCKYKF-NH2; disulfide 2-17, 9-23, 16-30) | 50 | > 5000
CSCC[C@@H]1NC(=O)[C@H](Cc2ccccc2)NC(=O)CNC(=O)[C@H](CC(C)C)NC(=O)[C@@H](NC(=O)[C@@H](N)CC(=O)O)CSSC[C@@H]2NC(=O)[C@@H]3CSSC[C@@H](C(=O)N[C@@H](CCCCN)C(=O)N[C@@H](Cc4ccc(O)cc4)C(=O)N[C@H](C(=O)N[C@@H](Cc4ccccc4)C(N)=O)C(C)C)NC(=O)[C@H](Cc4c[nH]c5ccccc45)NC(=O)[C@H](CCCCN)NC(=O)[C@H](Cc4cnc[nH]4)NC(=O)[C@H]([C@@H](C)O)NC(=O)[C@H](CCCNC(=N)N)NC(=O)[C@H](CO)NC(=O)[C@H](CSSC[C@H](NC(=O)[C@H](CCCCN)NC(=O)[C@H](CCCNC(=N)N)NC1=O)C(=O)N[C@@H](CCCCN)C(=O)N1CCC[C@H]1C(=O)N[C@@H](CC(=O)O)C(=O)N[C@@H](CC(N)=O)C(=O)N[C@@H](CC(=O)O)C(=O)N[C@@H](CCCCN)C(=O)N3)NC(=O)[C@H](C(C)C)NC(=O)[C@H](CC(C)C)NC(=O)[C@H](CC(N)=O)NC(=O)[C@@H]1CCCN1C(=O)[C@H](CCCNC(=N)N)NC2=O (H-DCLGFMRKCKPDNDKCCRPNLVCSRTHKWCKYVF-NH2; disulfide 2-17, 9-23, 16-30) | 230 | > 5000
CC[C@H](C)[C@@H]1NC(=O)[C@@H]2CSSC[C@@H]3NC(=O)[C@H](C(C)C)NC(=O)[C@H](CC(C)C)NC(=O)[C@H](Cc4c[nH]c5ccccc45)NC(=O)[C@@H]4CCCN4C(=O)[C@H](CCCNC(=N)N)NC(=O)[C@H](CSSC[C@H](NC(=O)[C@@H](N)CC(=O)O)C(=O)N[C@@H](CC(C)C)C(=O)NCC(=O)N[C@@H](Cc4ccccc4)C(=O)N[C@@H](CCSC)C(=O)N[C@@H](CCCNC(=N)N)C(=O)N[C@@H](CCCCN)C(=O)N2)NC(=O)[C@H](CSSC[C@@H](C(=O)N[C@@H](CCCCN)C(=O)N[C@@H](Cc2ccc(O)cc2)C(=O)N[C@H](C(=O)N[C@@H](Cc2ccccc2)C(N)=O)C(C)C)NC(=O)[C@H](Cc2c[nH]c4ccccc24)NC(=O)[C@H](CCCCN)NC(=O)[C@H](Cc2cnc[nH]2)NC(=O)[C@H]([C@@H](C)O)NC(=O)[C@H](CCCNC(=N)N)NC(=O)[C@H](CO)NC3=O)NC(=O)[C@H](CCCCN)NC(=O)[C@H](CC(=O)O)NC(=O)[C@H](CC(N)=O)NC(=O)[C@H](CC(=O)O)NC(=O)[C@@H]2CCCN2C1=O (H-DCLGFMRKCIPDNDKCCRPWLVCSRTHKWCKYVF-NH2; disulfide 2-17, 9-23, 16-30) | 70 | > 5000
